The structures appear in SMILES notation.

The source of these data is BindingDB's records for doi:10.1021/acsmedchemlett.8b00442 (University of Helsinki, 2018).

This assay has as its target T1, Phosphatidylserine lipase ABHD16A (Homo sapiens, UniProt O95870).
T1 sequence (O95870 whole entry): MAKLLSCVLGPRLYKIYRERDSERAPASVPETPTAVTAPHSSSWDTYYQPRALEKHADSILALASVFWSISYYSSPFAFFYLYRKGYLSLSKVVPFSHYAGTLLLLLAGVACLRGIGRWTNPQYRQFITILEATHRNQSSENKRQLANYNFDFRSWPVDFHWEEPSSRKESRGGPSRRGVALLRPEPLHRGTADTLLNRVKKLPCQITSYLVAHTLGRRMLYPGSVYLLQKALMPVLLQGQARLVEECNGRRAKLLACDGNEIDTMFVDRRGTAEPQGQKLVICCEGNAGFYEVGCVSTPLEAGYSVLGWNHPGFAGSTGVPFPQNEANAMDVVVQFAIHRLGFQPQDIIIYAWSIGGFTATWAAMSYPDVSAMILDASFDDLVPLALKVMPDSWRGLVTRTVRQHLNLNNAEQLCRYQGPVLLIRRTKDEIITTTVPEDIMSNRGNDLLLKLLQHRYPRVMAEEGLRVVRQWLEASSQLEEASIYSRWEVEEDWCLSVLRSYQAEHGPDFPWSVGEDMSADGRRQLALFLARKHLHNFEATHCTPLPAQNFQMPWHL
Nature of the assay: Inhibition of ABHD16A (unknown origin). An outline of the steps:
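Lysates of HEK293 cells transiently overexpressing human ABHD16A were pretreated for 30 min with DMSO (control) or inhibitor. 1-LG substrate (25 µM final) was then added, and liberated glycerol was measured. Screening was at 10 µM as % control activity (n=2-3). Dose-response used 0.1-100 µM, duplicate wells from two independent experiments, giving IC50.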

With `COc1nn(-c2ccc(F)cc2)c(=O)o1`, the half-inhibitory concentration (IC50) (commonly the midpoint of a concentration-inhibition curve) came out at 32 nM.
